Key:
[1] = Cytotoxicity against human HepG2 cells assessed as viable cells at 3.13 uM after 48 hrs by MTT assay; format: cell-based; conditions: read-out: Activity
Method in brief: (§1)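 HepG2 in DMEM/10% FBS, 1.2 × 10^4 cells/well, grown 48 h before dosing. Compounds from 10% DMSO stocks diluted in medium, 3.13–100 µM, 48 h at 37 °C, 5% CO2. MTT (5 mg mL-1) for 4 h, DMSO solubilisation, absorbance at 570 nm (reference 655 nm). Viability is treated absorbance relative to untreated control. Triplicate, repeated thrice.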

HepG2 [2] = test: Cytotoxicity against human HepG2 cells up to 50 uM after 48 hrs by MTT assay; format: cell-based; conditions: hepg2, 48 h; method in brief: as §1
HepG2 [3] = test: Cytotoxicity against human HepG2 cells up to 100 uM after 48 hrs by MTT assay; format: cell-based; conditions: hepg2, 48 h; method in brief: as §1
[4] = Cytotoxicity against human HepG2 cells assessed as viable cells at 25 uM after 48 hrs by MTT assay; format: cell-based; conditions: read-out: Activity; method in brief: as §1
[5] = Safety index, ratio of IC50 for human HepG2 cells to IC50 for Entamoeba histolytica HM-1:IMSS; format: toxicity, cell-based; conditions: read-out: Ratio IC50
Method in brief: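 Safety index calculated as HepG2 MTT IC50 (48 h) divided by E. histolytica HM1:IMSS IC50 (72 h microdilution).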

Entamoeba histolytica = test: Antiamoebic activity against Entamoeba histolytica HM-1:IMSS after 72 hrs by microdilution method; format: functional, organism-based
Method in brief: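 E. histolytica HM1:IMSS trophozoites in Diamond TYIS-33 medium; 1 mg mL-1 DMSO stocks, two-fold serial dilutions; 1.7 × 10^4 amoebae/well; sealed, gassed with nitrogen 10 min, 35.5 °C for 72 h. Wells methanol-fixed, eosin-stained, dye released in 0.1N NaOH, OD 490 nm. % inhibition vs control plotted against log dose; IC50 by linear regression. Triplicate, repeated thrice.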

HepG2 [6] = test: Cytotoxicity against human HepG2 cells after 48 hrs by MTT assay; format: cell-based; conditions: for IC50: Homo sapiens, HepG2, 48 h; for Activity: human, hepg2, 48 h; method in brief: as §1

SMILES	IC50 (Entamoeba histolytica)	viability at 48 h, 3.13 µM [1]	Activity (HepG2 [2])	Activity (HepG2 [3])	viability at 48 h, 25 µM [4]	selectivity ratio [5]	IC50 (HepG2 [6])	Activity (HepG2 [6])
O=S(=O)(c1ccccc1)n1nnnc1-c1ccc2c(c1)OCO2	7.56 µM	92.5%	Toxic	Toxic	≥ 70%	> 13.2	> 100 µM	Dose-dependent effect
Cc1ccc(S(=O)(=O)n2nnnc2-c2ccc3c(c2)OCO3)cc1	6.1 µM	92.5%	Toxic	Toxic	≥ 70%	> 16.4	> 100 µM	Dose-dependent effect
O=S(=O)(c1ccc(Cl)cc1)n1nnnc1-c1ccc2c(c1)OCO2	4.85 µM	92.5%	Toxic	Toxic	≥ 70%	> 20.6	> 100 µM	Dose-dependent effect
O=[N+]([O-])c1ccc(S(=O)(=O)n2nnnc2-c2ccc3c(c2)OCO3)cc1	3.75 µM	92.5%	Toxic	Toxic	≥ 70%	22.6	84.7 µM	Dose-dependent effect
O=S(=O)(c1ccc(Cl)cc1Cl)n1nnnc1-c1ccc2c(c1)OCO2	6.9 µM	92.5%	Toxic	Toxic	≥ 70%	12.3	85 µM	Dose-dependent effect
CC(C)c1ccc(S(=O)(=O)n2nnnc2-c2ccc3c(c2)OCO3)cc1	6.28 µM	92.5%	Toxic	Toxic	≥ 70%	> 15.9	> 100 µM	Dose-dependent effect
c1cc2c(cc1-c1nnn[nH]1)OCO2	14.2 µM	92.5%	Toxic	Toxic	≥ 70%	–	–	Dose-dependent effect
Cc1ncc([N+](=O)[O-])n1CCO [METRONIDAZOLE]	–	92.5%	–	–	–	> 55.5	> 100 µM	–

Continued by falling IC50 (Entamoeba histolytica), values first:

IC50 (Entamoeba histolytica)	SMILES	viability at 48 h, 3.13 µM [1]	Activity (HepG2 [2])	Activity (HepG2 [3])	viability at 48 h, 25 µM [4]	selectivity ratio [5]	IC50 (HepG2 [6])	Activity (HepG2 [6])
3.54 µM	Nc1nc(N)nc(-c2ccc3c(c2)OCO3)n1	92.5%	Toxic	Toxic	≥ 70%	–	–	Dose-dependent effect
2.85 µM	CC(C)c1ccc(S(=O)(=O)Nc2nc(NS(=O)(=O)c3ccc(C(C)C)cc3)nc(-c3ccc4c(c3)OCO4)n2)cc1	92.5%	Toxic	Toxic	≥ 70%	> 35.1	> 100 µM	Dose-dependent effect
2.6 µM	O=S(=O)(Nc1nc(NS(=O)(=O)c2ccccc2)nc(-c2ccc3c(c2)OCO3)n1)c1ccccc1	92.5%	Toxic	Toxic	≥ 70%	> 38.5	> 100 µM	Dose-dependent effect
2.56 µM	O=S(=O)(Nc1nc(NS(=O)(=O)c2ccc(Cl)cc2Cl)nc(-c2ccc3c(c2)OCO3)n1)c1ccc(Cl)cc1Cl	92.5%	Toxic	Toxic	≥ 70%	> 39.1	> 100 µM	Dose-dependent effect
2.15 µM	Cc1ccc(S(=O)(=O)Nc2nc(NS(=O)(=O)c3ccc(C)cc3)nc(-c3ccc4c(c3)OCO4)n2)cc1	92.5%	Toxic	Toxic	≥ 70%	> 46.5	> 100 µM	Dose-dependent effect
1.05 µM	O=S(=O)(Nc1nc(NS(=O)(=O)c2ccc(Cl)cc2)nc(-c2ccc3c(c2)OCO3)n1)c1ccc(Cl)cc1	92.5%	Toxic	Toxic	≥ 70%	> 95.2	> 100 µM	Dose-dependent effect
1.02 µM	O=[N+]([O-])c1ccc(S(=O)(=O)Nc2nc(NS(=O)(=O)c3ccc([N+](=O)[O-])cc3)nc(-c3ccc4c(c3)OCO4)n2)cc1	92.5%	Toxic	Toxic	≥ 70%	> 98	> 100 µM	Dose-dependent effect

— ChEMBL document CHEMBL1933011, “Probing the antiamoebic and cytotoxicity potency of novel tetrazole and triazine derivatives” (Eur J Med Chem, 2012)
